ASAP1 inh: inhibitors of human ASAP1 ArfGAP activity, primary screen, biochemical, fluorescence polarization. Arf-GAP with SH3 domain, ANK repeat and PH domain-containing protein 1 (Homo sapiens), …. ASAP1-stimulated ARF1 GTP hydrolysis, GDP FP detection. inhibition, % at 16.5 µM. 360,000 tested, 0.19% active; in the data active means inhibition above about 25%;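 further: 0% = vehicle with enzyme and substrate and 100% = no enzyme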
PAFAH1B2 inh: PAFAH1B2 enzyme inhibitors, primary screen, biochemical, fluorescence polarization, human; recombinant PAFAH1B2, FP-rhodamine activity probe; inhibition, % at 3.39 µM; 340,000 tested, 1.2% active; AID 492953, 2010;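 active means inhibition above the mean of all tested compounds plus 3 SD, cut at about 24% in these data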;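 further: 0% = enzyme with DMSO and 100% = wells lacking PAFAH1B2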
Target sequence (P68402 whole entry, looked up): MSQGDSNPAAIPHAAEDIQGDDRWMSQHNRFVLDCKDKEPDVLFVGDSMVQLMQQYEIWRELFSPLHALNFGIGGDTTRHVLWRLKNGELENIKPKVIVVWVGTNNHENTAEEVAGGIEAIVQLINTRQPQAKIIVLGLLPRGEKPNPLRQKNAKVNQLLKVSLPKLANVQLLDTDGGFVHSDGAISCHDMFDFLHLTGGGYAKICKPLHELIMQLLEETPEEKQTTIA
pPAFAH FP inh: pPAFAH enzyme inhibitors, primary screen, biochemical, fluorescence polarization, human | Platelet-activating factor acetylhydrolase (Homo sapiens), Q13093 | recombinant pPAFAH, FP-rhodamine probe fluorescence polarization | inhibition, % at 3.39 µM | 330,000 tested, 1.5% active | AID 463082, 2010;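 active means inhibition above the mean inhibition across the screen plus 3 SD, cut at about 25% in these data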;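 further: inhibitors block binding of the rhodamine activity-based probe so polarization drops; 0% = enzyme with DMSO and 100% = wells lacking pPAFAH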
PAFAH1B3 inh: PAFAH1B3 enzyme inhibitors, primary screen, biochemical, fluorescence polarization, human; Platelet-activating factor acetylhydrolase IB subunit alpha1 (Homo sapiens), Q15102; recombinant PAFAH1B3, FP-rhodamine probe; inhibition, % at 3.39 µM; 340,000 tested, 0.28% active; AID 492972, 2010;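 active means inhibition above the screen-wide average of all tested compounds plus 3 SD, cut at about 25% in these data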;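 further: 0% = enzyme with DMSO only and 100% = wells lacking PAFAH1B3 protein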
Target sequence (Q15102 whole entry, looked up): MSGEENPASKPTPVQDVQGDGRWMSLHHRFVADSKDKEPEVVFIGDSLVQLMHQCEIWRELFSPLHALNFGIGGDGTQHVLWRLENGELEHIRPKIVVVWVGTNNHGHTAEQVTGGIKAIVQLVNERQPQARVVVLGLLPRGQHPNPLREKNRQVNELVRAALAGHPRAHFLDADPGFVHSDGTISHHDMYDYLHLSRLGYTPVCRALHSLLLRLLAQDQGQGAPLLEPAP
ARFGAP1 inhibitor: inhibitors of rat ARFGAP1 GAP activity, primary screen, biochemical, fluorescence polarization, GDP tracer | ADP-ribosylation factor GTPase-activating protein 1 (Rattus norvegicus), Q62848 | Arfgap1-stimulated ARF1 GTP hydrolysis, GDP FP detection | inhibition, % at 16.5 µM | 360,000 tested, 0.26% active | AID 651572, 2012;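 active means inhibition above a per-plate limit, mean inhibition of low control wells plus 3 SD, cut at about 25% in these data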;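 further: 0% = DMSO wells with enzyme and 100% = wells lacking Arfgap1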
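Material: rat Arfgap1 GAP domain (His6, aa 1-136), purified enzyme. Also added: human ARF1(Δ1-17)-GTP substrate. Compound dosing: 16.5 µM single point, 1.26% DMSO. Timing: enzyme reaction 120 min at 25 °C after 20 min preincubation. Signal: GDP detection by fluorescence polarization. Read-out basis: percent inhibition of GAP-stimulated GDP formation, scaled between DMSO and no-Arfgap1 medians.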
PAFAH2 FP inh: PAFAH2 enzyme inhibitors, primary screen, biochemical, fluorescence polarization, human; Platelet-activating factor acetylhydrolase 2, cytoplasmic (Homo sapiens), Q99487; recombinant PAFAH2, FP-rhodamine activity probe; inhibition, % at 3.39 µM; 340,000 tested, 0.99% active;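 active means inhibition above the mean over all tested compounds plus 3 SD, cut at about 30% in these data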;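 further: inhibitors block probe labeling of enzyme so polarization drops; 0% = enzyme with DMSO and 100% = wells lacking PAFAH2 protein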
* = called active by the depositor; . = not tested or not shown. An excerpt weighted towards active compounds, which were near 2.7% of everything screened.

SMILES	ASAP1 inh	PAFAH1B2 inh	pPAFAH FP inh	PAFAH1B3 inh	ARFGAP1 inhibitor	PAFAH2 FP inh
Cc1nonc1CN(C)C(=O)c1cc(COc2ccc(F)cc2Cl)on1	6	-6	26*	14	-4	-6
Cc1ccccc1CN1[C@@H](C)[C@H](c2ccccc2)Oc2cccc(NCCc3ccccc3)c2S1(=O)=O	-6	.	.	.	-15	.
O=[N+]([O-])c1cc(-c2csc(NCCc3nc4cc(C(F)(F)F)ccc4n3CCCO)n2)ccc1Cl	14	32*	13	-1	7	-4
O=C(Nc1cccc(Cl)c1)N1CCN2C(=O)c3ccccc3C12c1ccccc1 (stereo not given)	5	25*	0	-3	-2	-6
CCCn1cc2c(c1-c1ccc(C)cc1)c(=O)n(C)c(=O)n2C	-2	-1	-2	9	0	3
O=C(OCc1nnc(-c2ccccc2)o1)c1ccc([N+](=O)[O-])s1	-4	24	14	31*	5	31*
CCCCn1c(N)c(N(CC(C)C)C(=O)CSc2nnc(C)n2-c2ccccc2)c(=O)[nH]c1=O	-3	1	.	5	-8	-3
COc1ccc(C(=O)OCC(=O)NC(=O)NC2CCCC2)c(O)c1	6	1	0	3	6	2
COc1ccc(-c2c3c(=O)n(C)c(=O)n(C)c3cn2C2CCCCC2)cc1	-5	5	25*	10	10	9
COc1ccc(CC(=O)OCC(=O)NNC(=O)c2ccccc2)cc1	5	1	18	10	4	6
C/C(=N/NS(=O)(=O)c1ccc(Cl)cc1)c1cccc(NC(=O)c2ccc(Cl)cc2Cl)c1	8	-6	25*	12	-3	9
O=C(O)c1cccc(N/N=C/c2ccc(F)c(F)c2)c1	3	-1	9	1	17	3
CCOC(=O)c1sc(N2C(=O)C(O)=C(C(=O)c3ccc(C)o3)C2c2ccc(OC)c(OC)c2)nc1C (stereo not given)	0	1	6	3	-5	-2
O=[N+]([O-])c1ccc(CN2[C@H](COCc3ccccc3)C=CS2(=O)=O)cc1	-8	.	.	.	9	.
O=C(N/N=C/c1cc([N+](=O)[O-])ccc1O)C12CC3CC(CC(C3)C1)C2	2	42*	6	7	-10	91*
Cc1cccc(Nc2nnc(SC/C(O)=C(\C#N)c3nc4ccccc4[nH]3)s2)c1	11	20	25*	16	-2	-13
CCC(C)(C)C1CCC2(CC1)NC(=O)N(CC(=O)N1CCN(C(=O)c3ccco3)CC1)C2=O (stereo not given)	-2	25*	2	2	1	0
COc1ccc(C(=O)NCCCn2nc(C)cc2C)cc1S(=O)(=O)N1CCOCC1	-1	9	.	4	1	3
Cc1ccc(S(=O)(=O)N[C@@H](Cc2ccccc2)C(=O)CCl)cc1	13	24*	1	7	-1	11
COc1ccc(Nc2nc(N)nc(CSC(=S)N3CCOCC3)n2)cc1	-4	-1	4	-5	0	-2
COC(=O)CSc1ccc(S(=O)(=O)N2CCC(C)CC2)cc1[N+](=O)[O-]	-4	27*	2	-5	-5	-4
CCCNC(=O)C1(C)CCCN(Cc2ccc(-n3ccnc3)cc2)C1 (stereo not given)	3	.	.	.	2	.
Cc1ccc2c(c1)C1C=CCC1C(C(=O)O)N2 (stereo not given)	.	.	61*	.	.	.
CC1CCN(S(=O)(=O)c2cccc(C(=O)N(C)C3CCS(=O)(=O)C3)c2)CC1 (stereo not given)	-6	33*	2	7	14	-5

Compound activity (PubChem BioAssay)
